Published values of several laboratories.

For CC(C)C[C@H](NC(=O)[C@@H](NC(=O)c1ccc(Cl)cc1)C(C)C)C(=O)N[C@H](C=O)C[C@@H]1CCCNC1=O, the CC50 was greater than 100 µM (A549; cell growth or viability, MTT; 24 h).
The CC50 of COc1cc2c(c(OC)c1OC)-c1ccc(OC)c(=O)cc1[C@@H](NC(C)=O)CC2 is reported as 0.024 µM (HFF-1; cell growth or viability, resazurin; 72 h).
The inhibition of COC(=O)C1CCN(C(=O)c2ccc(N(C)Cc3cnc4nc(N)nc(N)c4n3)cc2)CC1 is reported as -29.4% (Cytochrome P450 2C19 (CYP2C19, Homo sapiens, UniProt P33261); enzyme activity, inhibitor, luciferase; 10 µM).
For N=c1c2c(-c3ccccc3)c(-c3ccccc3)n(Cc3ccccc3)c2ncn1[C@H]1CC[C@H](O)CC1, the clearance was 1.2 mL/min/kg (male beagle dog, plasma; intravenous, 0.5 mg/kg, single dose).
With CC(C)C[C@H](NC(=O)[C@@H](NC(=O)/C=C/c1ccccc1F)C(C)C)C(=O)N[C@H](C=O)C[C@@H]1CCCNC1=O the CC50 was greater than 100 µM (A549; cell growth or viability, MTT; 24 h).
The Cmax of O=C[C@H](C[C@@H]1CCNC1=O)NC(=O)[C@H](CC1CCCCC1)NC(=O)c1cc2ccccc2[nH]1 is reported as 9770 µg/mL (dog, plasma; intravenous, 4 mg/kg).
For CCC[C@@](N)(CO)CCc1ccc(OCCCCCC(C)C)cc1, the Cmax was 69.2 nM (dog, plasma; oral, 2.5 mg/kg).
For CN1CCCCC1Cn1cc(C(=O)c2cc([N+](=O)[O-])ccc2I)c2ccccc21 (racemic), the C0 was 6 µg/mL (mouse, plasma; intravenous, 25 mg/kg).
CC(C)C[C@H](NC(=O)[C@@H](NC(=O)c1ccc([N+](=O)[O-])cc1)C(C)C)C(=O)N[C@H](C=O)C[C@@H]1CCCNC1=O has a CC50 of greater than 100 µM (A549; cell growth or viability, MTT; 24 h).
With CCOC(=O)[C@@](C)(O)[C@@H]1C[C@@H](CO[Si](c2ccccc2)(c2ccccc2)C(C)(C)C)O[C@H]1n1cc(F)c(=O)[nH]c1=O the CC50 was 236 µM (A549; cell growth or viability, MTT; 42 h).
